Experimental findings from ChEMBL document CHEMBL4706601, “The endocannabinoid system dual-target ligand N-cycloheptyl-1,2-dihydro-5-bromo-1-(4-fluorobenzyl)-6-methyl-2-oxo-pyridine-3-carboxamide improves disease severity in a mouse model of multiple sclerosis” (Eur J Med Chem, 2020) are described below.

What is called EC50 is the concentration that produces a half-maximal response. The term Ki denotes a measure of affinity in units of concentration, obtained from inhibition or displacement. The term IC50 denotes the concentration needed to halve the response being measured.

Active and inactive are the calls of the source. No cut-off for these calls is given here. Some results are limits rather than exact numbers.

The target in test [1] is Cannabinoid receptor 2 (Mus musculus) (UniProt P47936). The test can be described thus: Agonist activity at CB2R in LPS induced mouse BV2 cells assessed as decrease in IL6 secretion at 10 uM preincubated for 30 mins followed by LPS stimulation for 4 hrs by ELISA. Type of test: cell-based. As to conditions: BV-2, filed as agonist, time 270.0 min. An outline of the steps:
(§1)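 BV-2 murine microglia grown in high-glucose DMEM with 10% FBS. Treatments in FBS-free medium: test agonist 10 μM for 30 min, then LPS 5 μg/ml for 4 h; SR144528 10 μM given 15 min before agonist. DMSO ≤0.1% final. Medium spun 10 min at 1000×g; IL-1β, IL-6, IL-10 quantified by ELISA; three independent experiments in duplicate.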
On the technique in general: An ELISA detects its analyte on a solid surface through an enzyme-linked reagent.

Test [2] shares this target. The test can be described thus: Agonist activity at CB2R in LPS induced mouse BV2 cells assessed as decrease in IL-1beta secretion at 10 uM preincubated for 30 mins followed by LPS stimulation for 4 hrs by ELISA. Type of test: cell-based. As to conditions: BV-2, filed as agonist, time 270.0 min. An outline of the steps: as §1
Test [3] has the same target. Description: Agonist activity at CB2R in LPS induced mouse BV2 cells assessed as increase in IL-10 secretion at 10 uM preincubated for 30 mins followed by LPS stimulation for 4 hrs by ELISA. As to conditions: BV-2, filed as agonist, time 270.0 min. Type of test: cell-based. In a few lines:
as §1

Test [4] concerns the target T1, Cannabinoid receptor 1 (Homo sapiens, UniProt P21554). The test can be described thus: Partial agonist activity at human CB1R expressed in CHO cell membranes after 90 mins by [35S]GTPgammaS assay. Format: functional, Membrane. An outline of the steps: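 Membranes from CHO cells stably expressing hCB1 (10 µg), in 50 mM Tris-HCl, 3 mM MgCl2, 0.2 mM EDTA, 100 mM NaCl, 0.5% fatty-acid-free BSA, pH 7.4, with 10 µM GDP and 0.1 nM [35S]GTPγS. Compounds added at several concentrations. Incubated 90 min at 30 °C, then rapid filtration and radioactivity counting. Non-specific binding measured with 10 µM GTPγS.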
(Binding of GTPγS marks nucleotide exchange on a G protein.)

The target in test [5] is T2, Cannabinoid receptor 2 (Homo sapiens, UniProt P34972). The test can be described thus: Inverse agonist activity at human CB2R expressed in CHO cell membranes after 90 mins by [35S]GTPgammaS assay. Type of test: functional, Membrane. An outline of the steps: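 In-house CHO membranes expressing hCB1 or hCB2 (10 µg) in 50 mM Tris-HCl, 3 mM MgCl2, 0.2 mM EDTA, 100 mM NaCl, 0.5% fatty-acid-free BSA, pH 7.4, with 10 μM GDP and 0.1 nM [35S]GTPγS. Incubated 90 min at 30 °C; antagonist pre-incubated 30 min. Nonspecific binding with 10 μM GTPγS; bound label by filtration and counting; ≥3 experiments in triplicate.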

Test [6] deals with T2, Cannabinoid receptor 2. Description: Displacement of [3H]CP55940 from recombinant human CB2R expressed in CHO cell membranes incubated for 90 mins. Also noted: species or system Membrane. In general terms: Displacement assays read how much labelled ligand stays bound in the presence of the test substance.
The target of test [7] is T1, Cannabinoid receptor 1. Description: Displacement of [3H]CP55940 from recombinant human CB1R expressed in CHO cell membranes incubated for 90 mins. Also noted: species or system Membrane.
Test [8] concerns the target T3, Fatty-acid amide hydrolase 1 (Homo sapiens, UniProt O00519).
T3 sequence (O00519 whole entry): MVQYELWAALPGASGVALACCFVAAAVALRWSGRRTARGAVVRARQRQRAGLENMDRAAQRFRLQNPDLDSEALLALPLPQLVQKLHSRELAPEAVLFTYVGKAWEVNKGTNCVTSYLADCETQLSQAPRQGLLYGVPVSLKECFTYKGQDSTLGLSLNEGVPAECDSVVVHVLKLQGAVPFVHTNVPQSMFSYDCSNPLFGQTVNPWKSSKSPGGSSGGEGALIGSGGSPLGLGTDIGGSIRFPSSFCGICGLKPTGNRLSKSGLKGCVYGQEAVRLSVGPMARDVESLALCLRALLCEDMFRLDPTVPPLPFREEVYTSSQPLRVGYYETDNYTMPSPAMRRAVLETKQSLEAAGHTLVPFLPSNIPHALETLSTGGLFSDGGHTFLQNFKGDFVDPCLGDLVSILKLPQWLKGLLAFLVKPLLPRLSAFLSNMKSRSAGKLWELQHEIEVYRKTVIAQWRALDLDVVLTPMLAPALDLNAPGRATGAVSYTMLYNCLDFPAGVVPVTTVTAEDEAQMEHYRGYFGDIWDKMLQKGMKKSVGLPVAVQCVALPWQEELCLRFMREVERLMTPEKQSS
Description: Inhibition of FAAH in human U937 cells using [ethanolamine-1-3H]AEA as substrate preincubated for 15 mins followed by substrate addition and measured after 15 mins by liquid scintillation spectroscopy. Type of test: cell-based, U-937. In a few lines:
(§2)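 Intact U937 cells, 10^6 per condition, pre-incubated with compound 15 min at 37 °C with shaking (screen at 10 μM; full curves for hits). Substrate: 1 μM AEA with 1 nM [3H]AEA (FAAH) or 10 μM 2-OG with 5 nM [3H]2-OG (MAGL), 15 min at 37 °C. Stopped with CHCl3:MeOH 1:1, aqueous tritium counted; mean ± SD, ≥3 experiments in triplicate.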

Test [9] addresses T4, Lysophosphatidylserine lipase ABHD12 (Homo sapiens, UniProt Q8N2K0).
T4 sequence (Q8N2K0 whole entry): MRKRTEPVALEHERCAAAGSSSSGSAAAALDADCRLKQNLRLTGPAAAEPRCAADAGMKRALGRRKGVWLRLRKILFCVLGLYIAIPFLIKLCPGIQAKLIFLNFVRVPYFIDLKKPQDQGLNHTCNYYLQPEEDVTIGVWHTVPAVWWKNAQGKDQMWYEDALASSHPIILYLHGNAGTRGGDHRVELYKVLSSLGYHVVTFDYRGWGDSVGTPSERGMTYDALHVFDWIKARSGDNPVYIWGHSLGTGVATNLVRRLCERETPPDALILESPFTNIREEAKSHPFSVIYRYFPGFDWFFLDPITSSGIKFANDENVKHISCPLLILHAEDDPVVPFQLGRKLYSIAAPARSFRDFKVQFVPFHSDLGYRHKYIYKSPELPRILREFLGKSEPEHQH
The test can be described thus: Inhibition of human ABHD12 expressed in HEK293 cells using 2-OG as substrate preincubated for 30 mins followed by substrate addition and measured after 5 mins by liquid scintillation spectroscopy. Format: cell-based. An outline of the steps:
(§3)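 Homogenates (40 µg) from HEK293 stably expressing hABHD6 or hABHD12 pre-incubated with compound 30 min at 37 °C in […], 0.1% BSA, pH 7.6; then 10 μM 2-OG for 5 min at 37 °C. Aqueous phase tritium counted after CHCl3:MeOH stop; no-enzyme blanks and non-transfected HEK293 hydrolysis subtracted. Controls WWL70 10 μM, THL 20 μM.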

A further test concerns the target T5, Monoglyceride lipase (Homo sapiens, UniProt Q99685).
T5 sequence (Q99685 whole entry): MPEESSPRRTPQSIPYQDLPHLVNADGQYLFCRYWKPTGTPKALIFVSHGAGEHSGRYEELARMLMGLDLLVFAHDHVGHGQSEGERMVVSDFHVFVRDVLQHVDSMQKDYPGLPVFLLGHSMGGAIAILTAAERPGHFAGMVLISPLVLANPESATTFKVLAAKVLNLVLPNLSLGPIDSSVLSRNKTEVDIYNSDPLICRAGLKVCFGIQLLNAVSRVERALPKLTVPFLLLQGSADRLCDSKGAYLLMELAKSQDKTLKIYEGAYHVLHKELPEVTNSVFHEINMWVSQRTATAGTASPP
Description: Inhibition of MAGL in human U937 cells using [glycerol-1,2,3-3H]2-OG as substrate preincubated for 15 mins followed by substrate addition and measured after 15 mins by liquid scintillation spectroscopy. Format: cell-based, U-937. In a few lines:
as §2

Test [10] concerns the target T6, Monoacylglycerol lipase ABHD6 (Homo sapiens, UniProt Q9BV23).
T6 sequence (Q9BV23 whole entry): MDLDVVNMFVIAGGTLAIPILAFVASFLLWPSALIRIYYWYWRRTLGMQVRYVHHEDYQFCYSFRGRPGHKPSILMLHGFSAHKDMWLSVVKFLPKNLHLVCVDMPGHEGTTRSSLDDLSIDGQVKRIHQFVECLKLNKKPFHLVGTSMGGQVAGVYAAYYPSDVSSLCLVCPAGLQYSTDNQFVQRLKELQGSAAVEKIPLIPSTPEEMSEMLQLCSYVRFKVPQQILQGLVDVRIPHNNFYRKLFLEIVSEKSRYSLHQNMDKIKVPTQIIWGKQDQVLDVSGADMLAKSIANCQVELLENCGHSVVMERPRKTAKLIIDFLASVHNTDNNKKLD
Description: Inhibition of human ABHD6 expressed in HEK293 cells using 2-OG as substrate preincubated for 30 mins followed by substrate addition and measured after 5 mins by liquid scintillation spectroscopy. Type of test: cell-based. In a few lines: as §3

Cannabinoid receptor 2 (Mus musculus), sequence (P47936 whole entry): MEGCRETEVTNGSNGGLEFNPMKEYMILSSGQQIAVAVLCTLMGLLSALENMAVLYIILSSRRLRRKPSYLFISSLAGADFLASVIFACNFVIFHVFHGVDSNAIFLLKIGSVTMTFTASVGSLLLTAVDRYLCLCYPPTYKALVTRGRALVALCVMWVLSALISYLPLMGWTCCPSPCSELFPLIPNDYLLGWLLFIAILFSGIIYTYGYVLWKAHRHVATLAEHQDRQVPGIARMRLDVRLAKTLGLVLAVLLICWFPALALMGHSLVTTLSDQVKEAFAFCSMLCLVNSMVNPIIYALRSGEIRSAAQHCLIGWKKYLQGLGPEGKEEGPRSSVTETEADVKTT
T2 sequence (P34972 whole entry): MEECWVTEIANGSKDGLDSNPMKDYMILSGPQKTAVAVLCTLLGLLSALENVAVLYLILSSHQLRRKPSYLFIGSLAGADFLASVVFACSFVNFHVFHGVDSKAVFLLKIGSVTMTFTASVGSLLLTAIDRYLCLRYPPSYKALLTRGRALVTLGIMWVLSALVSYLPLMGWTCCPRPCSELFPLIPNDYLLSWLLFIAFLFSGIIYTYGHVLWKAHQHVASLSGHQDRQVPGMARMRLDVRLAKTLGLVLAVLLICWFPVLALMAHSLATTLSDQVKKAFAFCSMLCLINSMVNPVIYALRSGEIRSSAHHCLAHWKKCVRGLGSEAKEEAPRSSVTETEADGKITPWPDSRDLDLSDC
T1 sequence (P21554 whole entry): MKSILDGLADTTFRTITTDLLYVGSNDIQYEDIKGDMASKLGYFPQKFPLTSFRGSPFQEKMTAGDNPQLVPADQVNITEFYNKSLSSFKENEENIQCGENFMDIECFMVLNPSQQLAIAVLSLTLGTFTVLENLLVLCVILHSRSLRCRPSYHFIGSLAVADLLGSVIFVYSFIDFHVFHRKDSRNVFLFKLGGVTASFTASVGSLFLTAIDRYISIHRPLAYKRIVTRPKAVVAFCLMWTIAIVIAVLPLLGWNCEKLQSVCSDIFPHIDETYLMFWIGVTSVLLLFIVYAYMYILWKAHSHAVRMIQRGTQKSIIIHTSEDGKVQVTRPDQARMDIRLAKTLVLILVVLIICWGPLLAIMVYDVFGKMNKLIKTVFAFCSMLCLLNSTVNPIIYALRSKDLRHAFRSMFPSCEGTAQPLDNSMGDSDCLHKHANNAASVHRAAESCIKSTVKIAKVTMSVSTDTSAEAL

Take `CCCC(C)(C)c1ccc2c(c1)OC(C)(C)[C@@H]1CC=C(C)C[C@@H]21`: the result in [1], in [2] and in test [3] was Active.

`Cc1c(-c2ccc(F)cc2)cc(C(=O)NC2CCCCCC2)c(=O)n1Cc1ccc(F)cc1`: the EC50 is 120 nM on Cannabinoid receptor 1 [4] and 6.45 nM on Cannabinoid receptor 2 [5]. Further, the Ki was 28.9 nM at Cannabinoid receptor 2 [6] and 49.3 nM on Cannabinoid receptor 1 [7]. In addition, the concentration for half-maximal inhibition (IC50) in test [8] is 530 nM; in test [9], 600 nM; against Monoglyceride lipase, > 10000 nM; in test [10], > 10000 nM.
